The source made the active and inactive calls. No cut-off for these calls is given here.
Legend:
SF-539 = experiment: Growth inhibition of human SF539 cells incubated for 48 hrs by sulforhodamine B assay; assay type: functional; conditions: SF-539, 48 h
Method in brief: (§1)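 NCI full panel screen: five 10-fold dilutions (10^-4–10^-8 M). GI50 is the molar concentration giving 50% inhibition of net cell growth.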

SN12C = experiment: Growth inhibition of human SN12C cells incubated for 48 hrs by sulforhodamine B assay; assay type: functional
Method in brief: (§2)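 NCI full-panel human tumour cell screen. Cells were exposed to five 10-fold dilutions from 10^-4 to 10^-8 M. GI50 is the molar concentration giving 50% inhibition of net cell growth, and a mean graph midpoint was calculated across the panel.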

IGROV-1 = experiment: Growth inhibition of human IGROV1 cells incubated for 48 hrs by sulforhodamine B assay; assay type: functional; conditions: IGROV-1, 48 h; method in brief: as §1
Caco-2 = experiment: Cytotoxicity against human Caco2 cells assessed as reduction in cell survival at 25 to 100 uM after 72 hrs by MTT assay; assay type: cell-based; conditions: caco-2, 72 h
Method in brief: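 Caco-2 cells, differentiated 15 days post-confluence, seeded at 2 x 10^4 cells/well and treated 72 h with 5–100 µM compound. MTT added (5 mg/mL in FBS-free medium), 2 h at 37 °C, formazan dissolved in DMSO, absorbance at 570 nm. Viability relative to vehicle control (100%); LC50 taken from the viability-concentration plot. At least three experiments in triplicate.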

NCI-H322M = experiment: Growth inhibition of human NCI-H322M cells incubated for 48 hrs by sulforhodamine B assay; assay type: functional; method in brief: as §1
Malme-3M = experiment: Growth inhibition of human MALME-3M cells incubated for 48 hrs by sulforhodamine B assay; assay type: functional; method in brief: as §1
UACC-257 = experiment: Growth inhibition of human UACC257 cells incubated for 48 hrs by sulforhodamine B assay; assay type: functional; conditions: UACC-257, 48 h; method in brief: as §2
LOX IMVI = experiment: Growth inhibition of human LOXIMVI cells incubated for 48 hrs by sulforhodamine B assay; assay type: functional; method in brief: as §1
HCC 2998 = experiment: Growth inhibition of human HCC2998 cells incubated for 48 hrs by sulforhodamine B assay; assay type: functional; conditions: HCC 2998, 48 h; method in brief: as §1
SK-OV-3 = experiment: Growth inhibition of human SKOV3 cells incubated for 48 hrs by sulforhodamine B assay; assay type: functional; conditions: SK-OV-3, 48 h; method in brief: as §2
SK-MEL-28 = experiment: Growth inhibition of human SK-MEL-28 cells incubated for 48 hrs by sulforhodamine B assay; assay type: functional; conditions: SK-MEL-28, 48 h; method in brief: as §2
NCI-H522 = experiment: Growth inhibition of human NCI-H522 cells incubated for 48 hrs by sulforhodamine B assay; assay type: functional; conditions: NCI-H522, 48 h; method in brief: as §1
SK-MEL-2 = experiment: Growth inhibition of human SK-MEL-2 cells incubated for 48 hrs by sulforhodamine B assay; assay type: functional; conditions: SK-MEL-2, 48 h; method in brief: as §2
BT-549 = experiment: Growth inhibition of human BT549 cells incubated for 48 hrs by sulforhodamine B assay; assay type: functional; conditions: BT-549, 48 h; method in brief: as §1
[1] = tested on: Panel NCI-60 (60 carcinoma cell lines); experiment: Growth inhibition of human NCI60 cells at 10^-5 M incubated for 48 hrs by sulforhodamine B assay; assay type: functional, cell-based
HCT-116 = experiment: Growth inhibition of human HCT116 cells incubated for 48 hrs by sulforhodamine B assay; assay type: functional; conditions: HCT-116, 48 h; method in brief: as §1
MCF7 [2] = experiment: Growth inhibition of human MCF7 cells incubated for 48 hrs by sulforhodamine B assay; assay type: functional; conditions: MCF7, 48 h; method in brief: as §1
HCT-15 = experiment: Growth inhibition of human HCT15 cells incubated for 48 hrs by sulforhodamine B assay; assay type: functional; conditions: HCT-15, 48 h; method in brief: as §1
T47D = experiment: Growth inhibition of human T47D cells incubated for 48 hrs by sulforhodamine B assay; assay type: functional; method in brief: as §2
OVCAR-5 = experiment: Growth inhibition of human OVCAR5 cells incubated for 48 hrs by sulforhodamine B assay; assay type: functional; conditions: OVCAR-5, 48 h; method in brief: as §1
MDA-MB-435 = experiment: Growth inhibition of human MDA-MB-435 cells incubated for 48 hrs by sulforhodamine B assay; assay type: functional; conditions: MDA-MB-435, 48 h; method in brief: as §1
SW-620 = experiment: Growth inhibition of human SW620 cells incubated for 48 hrs by sulforhodamine B assay; assay type: functional; conditions: SW-620, 48 h; method in brief: as §2
NCI-H460 = experiment: Growth inhibition of human NCI-H460 cells incubated for 48 hrs by sulforhodamine B assay; assay type: functional; conditions: NCI-H460, 48 h; method in brief: as §1
SK-MEL-5 = experiment: Growth inhibition of human SK-MEL-5 cells incubated for 48 hrs by sulforhodamine B assay; assay type: functional; conditions: SK-MEL-5, 48 h; method in brief: as §2
OVCAR-4 = experiment: Growth inhibition of human OVCAR4 cells incubated for 48 hrs by sulforhodamine B assay; assay type: functional; conditions: OVCAR-4, 48 h; method in brief: as §1
CAKI-1 = experiment: Growth inhibition of human Caki1 cells incubated for 48 hrs by sulforhodamine B assay; assay type: functional; conditions: CAKI-1, 48 h; method in brief: as §1
U-251 = experiment: Growth inhibition of human U251 cells incubated for 48 hrs by sulforhodamine B assay; assay type: functional; conditions: U-251, 48 h; method in brief: as §2
RXF 393 = experiment: Growth inhibition of human RXF393 cells incubated for 48 hrs by sulforhodamine B assay; assay type: functional; conditions: RXF 393, 48 h; method in brief: as §1
NCI/ADR-RES = experiment: Growth inhibition of human NCI/ADR-RES cells incubated for 48 hrs by sulforhodamine B assay; assay type: functional; method in brief: as §1
MDA-MB-468 = experiment: Growth inhibition of human MDA-MB-468 cells incubated for 48 hrs by sulforhodamine B assay; assay type: functional; conditions: MDA-MB-468, 48 h; method in brief: as §1
DU-145 = experiment: Growth inhibition of human DU145 cells incubated for 48 hrs by sulforhodamine B assay; assay type: functional; conditions: DU-145, 48 h; method in brief: as §1
MDA-MB-231 = experiment: Growth inhibition of human MDA-MB-231 cells incubated for 48 hrs by sulforhodamine B assay; assay type: functional; conditions: MDA-MB-231, 48 h; method in brief: as §1
MCF7 [3] = experiment: Induction of apoptosis in human MCF7 cells assessed as viable cells at 2 x 10^-6 M after 72 hrs by Annexin V/propidium iodide double staining-based flow cytometry (reference value: 98.9%); assay type: functional; conditions: MCF7, 72 h, read-out: Activity
Method in brief: (§3)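 MCF-7 cells were grown in RPMI with 10% FBS, 2 mM L-glutamine and antibiotics at 37 °C in 5% CO2. They were seeded at 2.0 x 10^5 cells/cm2 in triplicate, left to adhere overnight, then treated for 72 h; DMSO 0.1% served as vehicle. Trypsinised cells at 2.0 x 10^5/mL were stained with annexin V-FITC and PI for 15 min at room temperature in the dark. At least 1.0 x 10^4 cells were gated into viable, early apoptotic, late apoptotic and necrotic quadrants.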

[4] = Selectivity index, ratio of LC50 for human Caco2 cells to GI50 for human MCF7 cells; assay type: toxicity; conditions: Caco2 cells (LC50) and MCF7 cells (GI50), read-out: Selectivity Index
Method in brief: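 Caco-2 cells were differentiated to a normal intestinal-like state for 15 days after confluence, seeded at 2 x 10^4 cells/well in RPMI, and treated with 5–100 µM for 72 h. MTT was added for 2 h at 37 °C, formazan was dissolved in DMSO and read at 570 nm. LC50 came from viability-versus-concentration plots, with at least three experiments in triplicate. SI is the Caco-2 LC50 divided by the MCF-7 GI50.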

MCF7 [5] = experiment: Induction of apoptosis in human MCF7 cells assessed as late apoptotic cells at 2 x 10^-6 M after 72 hrs by Annexin V/propidium iodide double staining-based flow cytometry (reference value: 0%); assay type: functional; method in brief: as §3

SMILES | GI50 (SF-539) [µM] | GI50 (SN12C) [µM] | GI50 (IGROV-1) [µM] | Activity (Caco-2) | GI50 (NCI-H322M) [µM] | GI50 (Malme-3M) [µM] | GI50 (LOX IMVI) [µM] | GI50 (HCC 2998) [µM] | GI50 (SK-MEL-28) [µM] | GI50 (NCI-H522) [µM] | GI50 (SK-MEL-2) [µM] | GI50 (BT-549) [µM] | growth inhibition (GI) [1] | GI50 (HCT-116) [µM] | GI50 (MCF7 [2]) [µM] | GI50 (HCT-15) [µM] | GI50 (T47D) [µM] | GI50 (OVCAR-5) [µM] | GI50 (MDA-MB-435) [µM] | GI50 (SW-620) [µM] | also measured
COCCn1cc(-c2nc(-c3c[nH]c4ncccc34)cs2)c2cc(OC)ccc21 | 3.99 | 5.51 | 0.55 | Non-Toxic | 1.95 | 12.6 | 3.69 | 4.81 | 7.39 | 5.18 | 3.56 | 2.38 | Active | 4.55 | 0.05 | 2.15 | 0.04 | 0.61 | 6.41 | 4.5 | GI50 (UACC-257): 4.26 µM; GI50 (SK-OV-3): 3.49 µM; GI50 (NCI-H460): 1.32 µM; GI50 (SK-MEL-5): 5.53 µM; GI50 (OVCAR-4): 0.03 µM; GI50 (CAKI-1): 4.36 µM; GI50 (U-251): 4.43 µM; GI50 (RXF 393): 1.18 µM; GI50 (NCI/ADR-RES): 3.07 µM; GI50 (MDA-MB-468): 0.03 µM; GI50 (DU-145): 4.28 µM; GI50 (MDA-MB-231): 2.02 µM
COCCn1cc(-c2csc(-c3c[nH]c4ccc(Br)cc34)n2)c2cccnc21 | 7.34 | 7.72 | 4.06 | Toxic | 11.8 | 3.66 | 2.67 | 3.8 | 4.79 | 2.17 | 6.82 | 4.8 | Active | 3.84 | 1.79 | 3.14 | 1.97 | 4.83 | 4.12 | 3.3 | GI50 (UACC-257): 8.69 µM; GI50 (SK-OV-3): 13.9 µM; viability at 2 µM (MCF7 [3]): 63.6%; selectivity ratio [4]: 46; GI50 (NCI-H460): 3.07 µM; GI50 (SK-MEL-5): 3.24 µM; GI50 (OVCAR-4): 2.74 µM; GI50 (CAKI-1): 5.21 µM; Activity (MCF7 [5]): 0%; GI50 (U-251): 6.18 µM; GI50 (RXF 393): 3.3 µM; GI50 (NCI/ADR-RES): 2.86 µM; GI50 (MDA-MB-468): 2.34 µM; GI50 (MDA-MB-231): 2.65 µM
COCCn1cc(-c2csc(-c3c[nH]c4ccccc34)n2)c2cccnc21 | 5.91 | > 100 | 2.53 | Toxic | > 100 | 3.58 | 3.96 | 4.08 | 8.19 | 2.07 | 7.38 | 4.45 | Active | 3.63 | 1.74 | 2.34 | 0.42 | 28.2 | 0.86 | 3.52 | GI50 (UACC-257): > 100 µM; GI50 (SK-OV-3): 14.8 µM; viability at 2 µM (MCF7 [3]): 53.4%; selectivity ratio [4]: 41; GI50 (NCI-H460): 3.4 µM; GI50 (SK-MEL-5): 3.22 µM; GI50 (OVCAR-4): 1.76 µM; GI50 (CAKI-1): 8.36 µM; Activity (MCF7 [5]): 0%; GI50 (U-251): 6.12 µM; GI50 (RXF 393): 5.76 µM; GI50 (NCI/ADR-RES): 1.76 µM; GI50 (MDA-MB-468): 0.97 µM; GI50 (DU-145): 15.4 µM; GI50 (MDA-MB-231): 5.05 µM
COCCn1cc(-c2csc(-c3c[nH]c4ccc(F)cc34)n2)c2cccnc21 | 8.86 | > 100 | 3.49 | Toxic | > 100 | 4.54 | 3.44 | 4.54 | 7.72 | 2.19 | 3.89 | 4.26 | Active | 3.77 | 2.09 | 2.35 | 0.65 | 10.1 | 0.9 | 3.63 | viability at 2 µM (MCF7 [3]): 70.7%; selectivity ratio [4]: 46; GI50 (NCI-H460): 3.38 µM; GI50 (SK-MEL-5): 2.69 µM; GI50 (OVCAR-4): 2.59 µM; GI50 (CAKI-1): 9.54 µM; Activity (MCF7 [5]): 0%; GI50 (U-251): 5.14 µM; GI50 (RXF 393): 5.91 µM; GI50 (NCI/ADR-RES): 2.17 µM; GI50 (MDA-MB-468): 2.44 µM; GI50 (DU-145): 18.8 µM; GI50 (MDA-MB-231): 2.59 µM

Reference: ChEMBL document CHEMBL4190252, “Synthesis, antitumor activity and CDK1 inhibiton of new thiazole nortopsentin analogues” (Eur J Med Chem, 2017)
